# Source: ChEMBL document CHEMBL5034012, “Procainamide-SAHA Fused Inhibitors of hHDAC6 Tackle Multidrug-Resistant Malaria Parasites” (J Med Chem, 2021)
# The source made the active and inactive calls. No cut-off for these calls is given here.
# Columns and labels:
# Plasmodium falciparum [1] = experiment: Antiplasmodial activity against Plasmodium falciparum late stage IV-V gametocytes assessed as reduction in number of exflagellation centers in at 1 to 10 uM treated for 72 hrs; format: functional, organism-based; conditions: dose 1-10 µM
# How it was run: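 Synchronous gametocytes induced; asexual forms removed with N-acetyl glucosamine for 5 days. Day-9 stage IV-V gametocytes, about 1% gametocytemia at 2% hematocrit, treated 72h at 10, 5, 1 or 0.5 µM against 0.1% DMSO. Then washed and recultured with daily medium changes. […], pelleted cells mixed 1:1 with human serum. Exflagellation centers counted over ≥10 fields at 40× within one hour. Two independent experiments; one-way ANOVA.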
# [2] = Stability in human plasma assessed as parent compound remaining after 2 hrs; format: ADME, cell-free; conditions: read-out: Stability
# HL-60 [3] = experiment: cells; format: functional, cell-based; conditions: Homo sapiens, HL-60, 72 h
# [4] = Stability in rat plasma assessed as parent compound remaining after 2 hrs; format: ADME, cell-free; conditions: read-out: Stability
# Plasmodium berghei [5] = experiment: Antimalarial activity against Plasmodium berghei infected in C57BL/6 mouse cerebral malaria model infected with assessed as growth reduction at 20 mg/kg, ip bid measured after 4 days; format: functional, organism-based; conditions: time 4.0 day
# How it was run: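 Female C57BL/6 mice, 6 weeks old, infected i.p. with 10⁵ iRBC of GFP-expressing P. berghei ANKA. Treatment began 2h post-infection: i.p. 20mg/kg twice daily for 4 days, vehicle controls alongside; chloroquine 25mg/kg daily as positive control. Hydrochloride salt used. Parasitemia read daily by flow cytometry of 200,000 RBCs and confirmed on Giemsa smears. Mortality followed for 10 days. Single experiment, 5 mice per group.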
# Plasmodium falciparum [6] = experiment: Antiplasmodial activity against ring stage Plasmodium falciparum 3D7 assessed as defective parasite division at 10 times IC50 concentration incubated for 24 hrs by transmission electron microscopy; format: functional, organism-based
# How it was run: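 Harvested with Plasmagel and fixed in 4% PFA/0.1% glutaraldehyde. Gelatin-embedded; 60nm ultrathin sections. Anti-H3 (1/100) labelled with 10nm protein A-gold. Stained with methylcellulose/0.4% uranyl acetate and imaged by TEM at 120 kV.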
# [7] = Microsomal stability in rat liver microsomes assessed as parent compound remaining after 1 hrs; format: ADME, Microsome; conditions: read-out: Stability
# Plasmodium berghei [8] = experiment: Antimalarial activity against Plasmodium berghei infected in C57BL/6 mouse cerebral malaria model infected with assessed as increase in mouse survival days at 20 mg/kg, ip bid; format: functional, organism-based
# How it was run: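 Female C57BL/6 mice, 6 weeks old, infected i.p. with 10⁵ iRBC of GFP-expressing P. berghei ANKA. Dosing i.p. started 2h post-infection and ran 4 days: hydrochloride salt at 20mg/kg twice daily, vehicle control, or chloroquine 25mg/kg daily. Parasitemia measured daily by flow cytometry of 200,000 RBCs and confirmed by Giemsa smears. Parasitemia and mortality followed 10 days; n=5 mice/group, single experiment.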
# [9] = Microsomal stability in human liver microsomes assessed as parent compound remaining after 1 hrs; format: ADME, Microsome; conditions: read-out: Stability
# Plasmodium falciparum [10] = experiment: Antiplasmodial activity against asynchronous asexual culture of Plasmodium falciparum NF54 assessed as parasite growth inhibition; format: functional, organism-based
# How it was run: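 Asynchronous asexual NF54 cultures exposed to 7-point, 2-step serial dilutions starting at 500nM. DHA served as positive control, DMSO as negative. IC50 interpolated from three independent experiments run in triplicate.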
# Histone deacetylase = experiment: Inhibition of human HDAC using human HeLa cell nuclear extract measured after 60 mins by fluorescence assay; format: tissue-based
# [11] = target: DNA (cytosine-5)-methyltransferase 3A (Homo sapiens) (UniProt Q9Y6K1); experiment: Inhibition of human DNMT3A methylation
# Plasmodium falciparum [12] = experiment: Antiplasmodial activity against Plasmodium falciparum NF54 assessed as reduction in growth in intraerythrocytic development cycle at 10 times of IC50 concentration incubated for 6 hrs measured after 72 hrs of post synchronization […]; format: functional, organism-based
# How it was run: (§1)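 NF54 asexual parasites tightly synchronized to 0–3hpi. Exposed for 6h at 3× or 10× IC50, starting at 0, 6, 12, 18, 24, 30, 36 or 42hpi. Cells then pelleted, washed in RPMI and returned to culture. Parasitemia counted at 72h post-synchronization on Giemsa-stained thin smears. Survival expressed relative to DMSO. Three independent experiments, one well per condition.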
# Plasmodium falciparum [13] = experiment: Antiplasmodial activity against Plasmodium falciparum NF54 assessed as reduction in growth in intraerythrocytic development cycle at 3 times of IC50 concentration incubated for 6 hrs measured after 72 hrs of post synchronization […]; format: functional, organism-based; how it was run: as §1
# Plasmodium falciparum [14] = experiment: Antiplasmodial activity against Plasmodium falciparum NF54 assessed as reduction in growth in intraerythrocytic development cycle at 3 to 10 times of IC50 concentration incubated for 24 to 36 hrs measured after 72 hrs of post synchronization by SYBR Green 1 assay; format: functional; design: scale not given: the % may be the effect or the level left; conditions: time 24-36 hrs
# HL-60 [15] = experiment: Cytotoxicity against human HL-60 cells assessed as inhibition of cell proliferation at 32 uM measured after 72 hrs by ATPlite assay; format: functional
# How it was run: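 Cells exposed to compound for 72h; viability read by ATPlite. DMSO control. Technical triplicates, at least two biological replicates. IC50 interpolated from the curves.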
# [16] = target: Histone deacetylase (Homo sapiens) (UniProt Q13547+O15379+Q9UBN7+Q92769+Q9UQL6+Q8WUI4+Q9BY41+Q96DB2+P56524+Q9UKV0+Q969S8); experiment: Inhibition of human HDAC activity using nuclear extract of HeLa cells assessed as inhibition of acetylation; format: tissue-based
# How it was run: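 HeLa nuclear extract (3x10⁻³mg) incubated with compound and 43 µM Tosyl-Gly-Pro-Lys(Ac)-AMC. Buffer: 25mM Tris-HCl pH 8, 140mM NaCl, 3mM KCl, 1mM MgCl₂. Run 45 min at 37°C, then trypsin (1mg/mL) 15min at RT, then ethanol. AMC fluorescence read at ex 380/em 460nm. Background subtracted; data normalized to DMSO. Duplicates in ≥2 independent experiments.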
# Plasmodium falciparum [17] = experiment: Antiplasmodial activity against synchronized Plasmodium falciparum NF54 assessed as effect on ring stage parasite growth in intraerythrocytic development cycle at 3 times IC50 concentration measured upto 48 hrs of cell cycle by SYBR Green 1 assay; format: functional, organism-based; conditions: time hrs <=48
# Plasmodium falciparum [18] = experiment: Inhibition of Plasmodium falciparum DNMT activity using nuclear extract assessed as DNA methylation at 32 uM
# How it was run: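 P. falciparum nuclear extracts tested at 32 µM compound, or the equivalent DMSO. DNA methylation activity normalized to the DMSO sample. Triplicates in two independent experiments.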
# Plasmodium falciparum [19] = experiment: Inhibition of Plasmodium falciparum HDAC activity using nuclear extract assessed as inhibition of acetylation at 1 to 10 uM; conditions: dose 1-10 µM
# How it was run: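 P. falciparum protein extract (3x10⁻³mg) incubated with compound and 43 µM Tosyl-Gly-Pro-Lys(Ac)-AMC. Buffer: 25mM Tris-HCl pH 8, 140mM NaCl, 3mM KCl, 1mM MgCl₂. Run 45 min at 37°C, then trypsin 15min at RT, then ethanol. Fluorescence read at ex 380/em 460nm. Normalized to DMSO. Duplicates in ≥2 independent experiments.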
# Plasmodium falciparum [20] = experiment: Antiplasmodial activity against synchronized Plasmodium falciparum NF54 assessed as effect on ring stage parasite growth in intraerythrocytic development cycle at 10 times IC50 concentration incubated upto 48 hrs measured after 72 hrs of post synchronization by SYBR Green 1 assay; format: functional, organism-based; conditions: time hrs <=48
# Chain of DNA (cytosine-5)-methyltransferase 3A (Homo sapiens) (Q9Y6K1 whole entry, looked up): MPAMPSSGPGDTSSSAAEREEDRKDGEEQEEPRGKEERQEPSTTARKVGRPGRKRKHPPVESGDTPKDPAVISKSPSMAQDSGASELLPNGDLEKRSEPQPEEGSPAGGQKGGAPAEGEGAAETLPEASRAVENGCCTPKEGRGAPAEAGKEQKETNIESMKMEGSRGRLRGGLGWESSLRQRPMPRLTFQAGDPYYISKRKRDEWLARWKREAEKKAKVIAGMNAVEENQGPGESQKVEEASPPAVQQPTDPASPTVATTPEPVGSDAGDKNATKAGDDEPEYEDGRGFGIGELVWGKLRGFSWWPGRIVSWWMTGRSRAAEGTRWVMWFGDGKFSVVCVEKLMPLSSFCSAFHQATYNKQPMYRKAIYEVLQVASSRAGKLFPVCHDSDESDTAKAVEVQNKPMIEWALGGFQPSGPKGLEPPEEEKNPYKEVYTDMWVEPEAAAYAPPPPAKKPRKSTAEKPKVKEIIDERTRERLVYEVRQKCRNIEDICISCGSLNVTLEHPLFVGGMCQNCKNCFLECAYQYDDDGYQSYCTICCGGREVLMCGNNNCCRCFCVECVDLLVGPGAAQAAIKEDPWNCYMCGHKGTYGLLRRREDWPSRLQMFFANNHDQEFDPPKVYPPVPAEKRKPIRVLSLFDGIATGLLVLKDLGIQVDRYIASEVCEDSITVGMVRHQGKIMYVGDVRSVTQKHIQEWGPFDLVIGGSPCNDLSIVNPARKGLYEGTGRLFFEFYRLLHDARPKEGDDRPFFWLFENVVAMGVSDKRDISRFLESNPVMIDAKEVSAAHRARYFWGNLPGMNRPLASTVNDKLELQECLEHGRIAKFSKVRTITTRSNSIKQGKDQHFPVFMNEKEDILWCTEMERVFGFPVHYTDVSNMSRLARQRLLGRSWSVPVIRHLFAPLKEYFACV
smiles,measurement,setting,value
O=C(CCCCCCC(=O)Nc1ccc(C(=O)NC2CCNCC2)cc1)NO,Activity,Plasmodium falciparum [1],Active
same,remaining at 2 h,[2],85%
same,IC50,HL-60 [3],100000 nM
same,remaining at 2 h,[4],85%
same,Activity,Plasmodium berghei [5],Active
same,Activity,Plasmodium falciparum [6],Active
same,remaining at 1 h,[7],100%
same,Survival,Plasmodium berghei [8],Active
same,remaining at 1 h,[9],100%
same,IC50,Plasmodium falciparum [10],52 nM
same,IC50,Histone deacetylase,140 nM
CCN(CC)CCNC(=O)c1ccc(NC(=O)CCCCCCC(=O)NO)cc1,inhibition,[11],inactive
same,Activity,Plasmodium falciparum [1],Active
same,Activity,Plasmodium falciparum [12],inactive
same,Activity,Plasmodium falciparum [13],inactive
same,Activity,Plasmodium falciparum [14],<=85%
same,inhibition at 32 µM,HL-60 [15],65%
same,Activity,Plasmodium falciparum [6],Active
same,inhibition,[16],Active
same,IC50,Plasmodium falciparum [10],41 nM
same,Activity,Plasmodium falciparum [17],inactive
same,Activity,Plasmodium falciparum [18],inactive
same,Activity,Plasmodium falciparum [19],Active
same,IC50,Histone deacetylase,60 nM
same,Activity,Plasmodium falciparum [20],inactive
